Screening data (PubChem)
b-catenin transl = alters nuclear translocation of beta-catenin in HeLa cells; 0.3% of 190,000 active; nuclear translocation activity, % at 5 µM; immunofluorescence imaging;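 active = nuclear translocation activity above 50% at 5 µM, with a well cell count of 50 or more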;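 also: per-cell ratio of nuclear to cytoplasmic median beta-catenin stain intensity; plate controls were DMSO negative control for no effect and GSK-3 inhibitor IX positive control for full effect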
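Technique: fluorescence imaging of beta-catenin antibody stain plus DAPI / Material: human HeLa cell line / Incubation: compound treatment 24 h, 37°C, 5% CO2 / Read-out basis: % activation of per-cell nuclear versus cytoplasmic median beta-catenin signal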
MT stabilize HCS = microtubule stabilization, imaging screen. HeLa tubulin immunostaining HCS, 24 h; share of cells brighter than vehicle mean+2SD. % tubulin-high responders, % at 10 µM. 0.83% of 200,000 active;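 active = plate Z-score above 3 for both tubulin-high and condensed-nucleus cell shares, with cell loss under 80%, at 10 µM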;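 also: anti alpha tubulin signal scored within the nucleus-defined area of each cell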
Lmaj promast = reduces viability of Leishmania major promastigotes; 9% of 200,000 active; inhibition, % at 10 µM; resazurin fluorescence viability; in the data active = inhibition above about 50%;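 also: promastigotes grown with compound for 44 hours at 28 °C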
BaF3 parental = reduces parental Ba/F3 cell viability, JAK2V617F counter-screen | 1.1% of 220,000 active | CellTiter-Glo ATP luminescence | inhibition, % at 5.6 µM | AID 1486;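 active = inhibition above a per-campaign cutoff, the mean inhibition of all tested compounds plus 3 SD, cut at about 27% in these data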;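 also: 0% = DMSO wells and 100% = JAK Inhibitor I control wells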
APP transl inh = APP translation inhibition; 0.82% of 190,000 active; inhibition, % at 2 µM; SH-SY5Y APP 5'UTR-luciferase reporter, luminescence;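 active = inhibition above a set limit, derived from the sample mean plus 3 SD, cut at about 45% in these data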
Ba/F3 V617F tox = lowers viability of Ba/F3 cells expressing EpoR and JAK2V617F; ATP luminescence; inhibition, % at 5.6 µM; 1.1% of 220,000 active;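 active = inhibition above the campaign mean plus 3 SD over all tested compounds, cut at about 24% in these data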;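 also: cytokine-independent growth of Ba/F3 cells driven by EpoR plus mutant JAK2; 0% = DMSO-treated cells and 100% = JAK inhibitor I control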
Starred values were filed as active, the others as inactive; · = not tested or not shown. A selection: hits, their analogues and other compounds. The true share with any hit is near 9.6%.

SMILES | b-catenin transl | MT stabilize HCS | Lmaj promast | BaF3 parental | APP transl inh | Ba/F3 V617F tox
COc1ccc(C2=NN(CCC(=O)NCc3ccc4c(c3)OCO4)C(=O)CC2)cc1 | -2 | 3 | 54* | -1 | 2 | -1
CCN(CC)CC#CCC(O)(c1ccccc1)C1CCCC1 (configuration not stated) | -2 | 4 | 73* | 4 | 6 | 1
CC(=O)N(c1nc(CCl)cs1)c1c(C)cc(C)cc1C | 0 | 1 | 41 | 6 | -5 | 2
Cc1cc(N2CCCC2)nc2ccccc12 | 0 | 2 | 14 | 10 | 0 | 5
COc1ccc2nc(SCCOC(=O)Nc3ccc(Cl)cc3)nc(C)c2c1 | 0 | 2 | -4 | -2 | -5 | -1
COc1ccc(CNC(=O)c2ccc(S(=O)(=O)N3CCCC3)cc2)cc1OC | · | 2 | 6 | 5 | 52* | 0
CCOc1ccc(C(=O)N/N=C/c2cccc3cccnc23)cc1 | -2 | 3 | 98* | 2 | -14 | -4
Cc1ccc(/C(O)=C/C(=O)C(=O)NC23CC4CC(CC(C4)C2)C3)cc1 | 0 | · | · | 0 | · | -3
Cc1ccc(NC(=O)Nc2cccc([N+](=O)[O-])c2)cc1F | 0 | 5 | 53* | 6 | -102 | 1
O=C(CCc1ccccc1)N/N=C/c1cc(Br)ccc1O | 4 | 7 | 98* | 8 | 8 | 5
Cc1ccc(NC(=S)/N=C(\N)Nc2nc(C)c3cc(C)ccc3n2)c(C)c1 | -2 | 3 | 15 | 51* | -7 | 42*
O=C(CNC(=O)c1ccc(S(=O)(=O)N2CCCC2)cc1)N/N=C/c1ccco1 | -1 | 1 | 20 | 4 | -10 | 3
Nc1nc(C(F)(F)F)c(Br)c(=O)n1N | 1 | 2 | -7 | 4 | 14 | 4
O=C(NCCCl)C1Cc2c(ccc3ccccc23)O1 (configuration not stated) | 0 | 6 | -5 | 1 | 10 | 3
CCCN1CCC(=NNc2ccc(S(=O)(=O)N(CC)CC)cc2[N+](=O)[O-])CC1 | 112* | 14 | 100* | 11 | 53* | 2
O=C(CCc1nnc(CCCc2ccccc2)o1)NCC(F)(F)F | 0 | 1 | -5 | 8 | -19 | -2
CCOC(=O)Cn1c(=N)n(Cc2ccccc2)c2ccccc21 | 1 | 2 | -2 | 6 | 4 | -2
O=C(Nc1ccc(F)cc1)C1C(c2ccccc2)C1(Cl)Cl (configuration not stated) | -3 | 4 | 30 | 3 | -2 | -7
Cc1cc(C)c2nc(SC(C)C#N)cc(C)c2c1 (configuration not stated) | -4 | 1 | 3 | 2 | -6 | -4
Cc1ccc(NC(=S)NNC(=O)c2cccc([N+](=O)[O-])c2)cc1Cl | 0 | · | · | -3 | · | -1
COc1ccccc1Nc1nnc(SCC(=O)NC(=O)Nc2ccc3c(c2)OCCO3)s1 | · | 4 | 56* | 7 | 19 | -1
Cc1cc(C)c(S(=O)(=O)N2CCN=C2c2ccccc2)cc1C | · | 3 | 9 | 6 | -6 | -2
NS(=O)(=O)c1ccc(CNC(=S)Nc2ccc(Cl)c(Cl)c2)cc1 | -1 | 3 | 17 | 9 | 5 | 5
O=C1/C(=C/c2cccc([N+](=O)[O-])c2)CSc2ccc(Cl)cc21 | -2 | · | · | 0 | · | -3
CCNc1nc(NCC)nc(SCCOC(=O)Nc2ccc(Cl)cc2Cl)n1 | -3 | 7 | 3 | 0 | -7 | -3
SMILES | b-catenin transl | MT stabilize HCS | Lmaj promast | BaF3 parental | APP transl inh | Ba/F3 V617F tox
Cc1cc(=O)[nH]c(-c2cccnc2)n1 | -1 | 3 | -10 | 6 | -30 | 2
COc1cc2c3c(c1)C(C)=CC(C)(C)N3C(=O)C2=O | 0 | 4 | 56* | -1 | 30 | -7
O=C(c1ccccc1)c1ccc(OCCCN2CCCCC2)cc1 | · | 4 | 99* | 2 | 4 | -1
Cn1cc([N+](=O)[O-])c(C(=O)Nc2cc(Oc3cccnc3)cc([N+](=O)[O-])c2)n1 | 7 | 11 | 12 | 51* | 96* | 66*
COc1ccc(O)c(/C=N/Nc2nc3ccccc3[nH]2)c1 | 4 | 3 | 88* | 7 | -35 | 3
NC(=S)N=Nc1c(O)n(Cc2ccc(F)cc2)c2ccccc12 | 0 | 3 | -4 | 4 | -6 | 4
O=C(Nc1cc2c3c(c1)C1CCCC1CN3CC1CCCC21)c1ccccc1 (configuration not stated) | 6 | 5 | 97* | 5 | -9 | 0
O=C(N/N=C/c1ccc([N+](=O)[O-])s1)c1ccccc1 | 4 | 6 | 100* | 7 | 24 | 5
O=S(=O)(NCC(c1cccnc1)N1CCN(Cc2ccccc2)CC1)c1ccccc1 (configuration not stated) | -2 | 2 | 83* | 3 | 6 | -3
O=C(Nc1nc(-c2ccc(S(=O)(=O)N3CCCC3)cc2)cs1)c1ccco1 | 0 | 3 | 97* | 1 | -10 | 2
CCOC(=O)C(NCCOC)(NC(C)=O)C(F)(F)F (configuration not stated) | 1 | · | · | 1 | · | 1
CCn1cc(C(=O)Nc2ccc3c(c2)OCCO3)c2cc(OC)c(OC)cc2c1=O | 1 | 9 | 51* | 0 | -7 | -2
O=C(NC(NC(=S)Nc1ccc(Cl)cc1Cl)C(Cl)(Cl)Cl)c1cccc([N+](=O)[O-])c1 (configuration not stated) | 0 | 7 | 100* | 8 | 2 | 1
O=C(N/N=C/c1cccs1)c1ccc(-n2cccc2)cc1 | 2 | 4 | -7 | 3 | -7 | 0
O=C(NCc1cccnc1)c1cc(Sc2ccc(F)cc2F)nc2ccccc12 | 2 | 3 | 5 | 3 | -19 | -2
CCOC(=O)c1[nH]c2c(c1C)C(=O)CC(c1ccc(OC)c(OC)c1)C2 (configuration not stated) | -1 | 4 | -3 | 2 | 44 | -2
NC(=S)Nc1cccc2cccnc12 | 0 | 2 | 89* | -6 | 18 | -2
CCN(c1ccccc1)S(=O)(=O)c1ccc(C(=O)Oc2ccc(C(C)=O)cc2)cc1 | -1 | 3 | 50* | 1 | 9 | 1
CCN(CC(=O)NCc1ccc(F)cc1)CC(=O)Nc1ccc(S(=O)(=O)N2CCCC2)cc1 | -1 | 7 | 98* | -2 | 21 | -4
CCn1cc(C(=O)O)c(=O)c2cc(F)c(N3CCN(C(=S)Nc4ccccc4OC)CC3)cc21 | -1 | · | · | -3 | · | 1
